Data set [1] can be described thus: folding enthalpy; higher = less favourable; fluorescence melt of hairpins on a sequencing array, two-state fit. The settings on record: sodium 0.088 M. Summed up:
(§1)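 Bootstrapped two-state fits yielded melting temperature and folding enthalpy for library hairpins. Cy3 fluorescence, with annealed Cy3 and quencher oligos, was imaged on a sequenced MiSeq flow cell in 50 mM Na-HEPES pH 8.0, 25 mM NaCl in 2.5 °C steps up to 60 °C, and normalised to pre-quench Cy3 and to control constructs. Four replicates were combined by inverse variance, and fitted temperatures were raised by 9.35 °C to match UV melts.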

Data set [2] is described as follows: melting temperature; fluorescence melt of hairpins on a sequencing array, two-state fit, raised by 9.35 °C to match UV melts. The settings on record: sodium 0.088 M. The method, boiled down: as §1

For the sequence GCCCCGCGAAAGCGGCGC ((.((((....)))).)), in data set [1], the folding enthalpy is -16.6 kcal/mol. Further, in data set [2], the Tm was 59.7 °C.

As for GCCCCGCGAAAGCTGCGC ((.(.((....)).).)), the folding enthalpy in data set [1] was -13.6 kcal/mol. The Tm in data set [2] was 36.6 °C.

Turning to GCCCCGCGAAAGCTGGGC ((((.((....)).)))), the folding enthalpy in data set [1] was -39.2 kcal/mol. Moreover, the Tm in data set [2] came to 68.8 °C.

On to GCCCCTCGAAAGAGCGGC (((.(((....))).))), for which, in data set [1], the folding enthalpy is -33 kcal/mol. In addition, the Tm in data set [2] was determined as 49.8 °C.

On to GCCCCTGCGAAAGCAGGC (((..(((....)))))), for which the folding enthalpy in data set [1] was -4.68 kcal/mol. The Tm in data set [2] was determined as 42.4 °C.

In the case of GCCCCTGGAAACAAGGGC ((((.((....)).)))), the folding enthalpy in data set [1] was -28.8 kcal/mol. Moreover, the Tm in data set [2] turned out to be 46.1 °C.

On to GCCCCTGGAAACAGGAGC ((.((((....)))).)), for which the folding enthalpy in data set [1] is -30.6 kcal/mol. Moreover, the Tm in data set [2] came to 47.5 °C.

For the sequence GCCCGACGAAAGTCGGC (((.(((....)))))), the folding enthalpy in data set [1] was -8.71 kcal/mol. In data set [2], the Tm was found to be 61.4 °C.

Turning to GCCCGCGAAAGCGACGGC ((((((....)))..))), the folding enthalpy in data set [1] is -22.3 kcal/mol. Also, the Tm in data set [2] is 54.9 °C.

Turning to GCCCGCGAAAGCGCCGGC ((((((....)))..))), in data set [1], the folding enthalpy is -17.5 kcal/mol. Moreover, the Tm in data set [2] stood at 52.3 °C.

With GCCCGCGAAAGCGTTGGC ((((((....)))..))), the folding enthalpy in data set [1] is -23.2 kcal/mol. The Tm in data set [2] turned out to be 56.2 °C.

On to GCCCGGCCGAAAGGCGGC (((..(((....)))))), for which the folding enthalpy in data set [1] is -13.2 kcal/mol. Moreover, the Tm in data set [2] worked out at 57.6 °C.

Consider GCCCGGCGAAAGCAGTGC ((.(.((....)).).)), for which the folding enthalpy in data set [1] is -18.2 kcal/mol. Moreover, in data set [2], the Tm stood at 40.5 °C.

GCCCGGCGAAAGCATGGC (((..((....))..))): the folding enthalpy in data set [1] is -19 kcal/mol. In data set [2], the Tm came to 56 °C.

With GCCCGGCGAAAGCCCGGC (((.(((....))).))), the folding enthalpy in data set [1] was -17.1 kcal/mol. Besides, the Tm in data set [2] amounted to 60.5 °C.

With GCCCGGCGAAAGCCGGC (((.(((....)))))), in data set [1], the folding enthalpy was -6.9 kcal/mol. Further, the Tm in data set [2] turned out to be 65.7 °C.

Take GCCCGGCGAAAGCTGTGC ((.(.((....)).).)): in data set [1], the folding enthalpy was -19.7 kcal/mol. In data set [2], the Tm came to 40.9 °C.

With GCCCGGCGAAAGCTTGGC (((..((....))..))), in data set [1], the folding enthalpy was -18.8 kcal/mol. Moreover, in data set [2], the Tm worked out at 52.4 °C.

For GCCCGGGGAAACCCGGAC (.(((((....))))).), the folding enthalpy in data set [1] is -13.4 kcal/mol. Also, the Tm in data set [2] was 51.3 °C.

Consider GCCCGGGGAAACCTGGGC ((((.((....)).)))), for which, in data set [1], the folding enthalpy was -52.3 kcal/mol. The Tm in data set [2] amounted to 62.3 °C.

GCCCGTCGAAAGACAGGC (((.(((....))).))): the folding enthalpy in data set [1] is -39 kcal/mol. The Tm in data set [2] came to 55.3 °C.

With GCCCTAGCGAAAGCTGGC (((..(((....)))))), the folding enthalpy in data set [1] is -13.7 kcal/mol. In data set [2], the Tm was 48 °C.

For GCCCTAGGAAACTAAGGC (((.(((....))).))), in data set [1], the folding enthalpy was -21.1 kcal/mol. Further, in data set [2], the Tm is 34 °C.

As to GCCCTCCGAAAGGATGGC (((.(((....))).))), in data set [1], the folding enthalpy is -37.5 kcal/mol. In data set [2], the Tm was found to be 55 °C.

On to GCCCTCGGAAACAAGGGC (((((.(....).))))), for which the folding enthalpy in data set [1] is -35.8 kcal/mol. Further, the Tm in data set [2] amounted to 49.6 °C.

For GCCCTGACGAAAGTCGGC (((..(((....)))))), in data set [1], the folding enthalpy was -13.6 kcal/mol. Also, in data set [2], the Tm is 48.9 °C.

As for GCCCTGCGAAAGCATTGC ((..(((....)))..)), the folding enthalpy in data set [1] was -8.56 kcal/mol. Moreover, the Tm in data set [2] was found to be 29.3 °C.

Turning to GCCCTGCGAAAGCCAGGC (((..((....))..))), the folding enthalpy in data set [1] was -15.7 kcal/mol. Also, the Tm in data set [2] worked out at 53 °C.

Consider GCCCTGCGAAAGCCGCGC ((.(.((....)).).)), for which the folding enthalpy in data set [1] is -10.3 kcal/mol. In addition, in data set [2], the Tm came out at 34.9 °C.

For the sequence GCCCTGCGAAAGCGTGGC (((..((....))..))), in data set [1], the folding enthalpy was -21.1 kcal/mol. For the same sequence, in data set [2], the Tm amounted to 55.6 °C.

For GCCCTTCGAAAGAAAGGC (((.(((....))).))), the folding enthalpy in data set [1] is -28.5 kcal/mol. Moreover, the Tm in data set [2] is 45.1 °C.

With GCCCTTGAAAAAGGGC ((((((....)))))), the folding enthalpy in data set [1] is -36 kcal/mol. Moreover, in data set [2], the Tm is 68 °C.

Consider GCCGAAGAAATTCGGC ((((((....)))))), for which the folding enthalpy in data set [1] is -33.9 kcal/mol. Besides, the Tm in data set [2] amounted to 67.4 °C.

In the case of GCCGAAGCGAAAGCTGGC (((..(((....)))))), the folding enthalpy in data set [1] is -31.6 kcal/mol. Also, the Tm in data set [2] turned out to be 57.1 °C.

As to GCCGAATCGAAAGATGGC (((..(((....)))))), the folding enthalpy in data set [1] was -26.3 kcal/mol. For the same sequence, in data set [2], the Tm came to 46.2 °C.

For the sequence GCCGACGAAAGTCGTGGC ((((((....)))..))), in data set [1], the folding enthalpy was -16.3 kcal/mol. For the same sequence, the Tm in data set [2] was determined as 57 °C.

For GCCGACGGAAACATCGGC (((((.(....).))))), the folding enthalpy in data set [1] was -38.6 kcal/mol. Moreover, the Tm in data set [2] was determined as 53 °C.

In the case of GCCGACGGAAACGTTGGC (((.(((....))).))), the folding enthalpy in data set [1] is -45.5 kcal/mol. In addition, the Tm in data set [2] came out at 63.9 °C.

For the sequence GCCGAGCGAAAGCCCCGC ((.(.((....)).).)), the folding enthalpy in data set [1] was -12.1 kcal/mol. Besides, the Tm in data set [2] came out at 32.2 °C.

Regarding GCCGAGCGAAAGCTGGGC (((.(((....))).))), the folding enthalpy in data set [1] was -30 kcal/mol. Moreover, the Tm in data set [2] turned out to be 68 °C.

As for GCCGAGCGAAAGCTTAGC ((..(((....)))..)), the folding enthalpy in data set [1] is -14.7 kcal/mol. Further, the Tm in data set [2] worked out at 39.9 °C.

On to GCCGAGGGAAACCTTGGC (((.(((....))).))), for which the folding enthalpy in data set [1] is -35.4 kcal/mol. Further, the Tm in data set [2] was determined as 58.3 °C.

As for GCCGAGGGAAACTTCGGC (((((.(....).))))), in data set [1], the folding enthalpy was -46.2 kcal/mol. The Tm in data set [2] worked out at 56.8 °C.

Take GCCGATGCGAAAGCAGGC (((..(((....)))))): the folding enthalpy in data set [1] was -20.1 kcal/mol. For the same sequence, in data set [2], the Tm turned out to be 58.5 °C.

Consider GCCGATGGAAACACCGGC ((((.((....)).)))), for which the folding enthalpy in data set [1] was -42.9 kcal/mol. Also, in data set [2], the Tm came to 52.4 °C.

As to GCCGCAGGAAACCACGGC ((((..(....)..)))), the folding enthalpy in data set [1] is -20.4 kcal/mol. Moreover, the Tm in data set [2] stood at 42.1 °C.

As for GCCGCAGGAAACCGCGGC (((((.(....).))))), the folding enthalpy in data set [1] was -32.1 kcal/mol. Moreover, in data set [2], the Tm was 67.8 °C.

Take GCCGCCGAAAGGCAGGGC ((((((....)))..))): the folding enthalpy in data set [1] is -20.3 kcal/mol. For the same sequence, the Tm in data set [2] was 66.8 °C.

As to GCCGCCGAAAGGCCAGGC ((((((....)))..))), in data set [1], the folding enthalpy is -20.4 kcal/mol. The Tm in data set [2] stood at 56.1 °C.

For GCCGCCGAAAGGCCGGGC ((((((....)))..))), the folding enthalpy in data set [1] is -16.9 kcal/mol. In data set [2], the Tm is 60.4 °C.

In the case of GCCGCCGAAAGGCTGGC ((((((....))).))), the folding enthalpy in data set [1] is -20.8 kcal/mol. For the same sequence, the Tm in data set [2] amounted to 69.2 °C.

For the sequence GCCGCGCGAAAGCACCGC ((.(.((....)).).)), in data set [1], the folding enthalpy was -13.8 kcal/mol. For the same sequence, in data set [2], the Tm was 46.5 °C.

Take GCCGCGCGAAAGCCCCGC ((.(.((....)).).)): in data set [1], the folding enthalpy is -7.57 kcal/mol. In data set [2], the Tm worked out at 33.3 °C.

On to GCCGCGCGAAAGCGTAGC ((..(((....)))..)), for which the folding enthalpy in data set [1] was -13.8 kcal/mol. For the same sequence, in data set [2], the Tm is 48.9 °C.

The values are drawn from the array DNA melting data of Ke et al. (doi:10.1101/2024.01.08.574731).
